Consider two molecules from article PMC3891043 (Canadian journal of chemistry, 2011).

Molecules are shown by their SMILES.

Data set [1] can be described thus: Photolysis quantum yields. Type of data set: physicochemical. In short, it runs like this:
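Caged compound (1–9 mmol/L) plus internal standard (caffeine or 4-acetamidophenol) in water, buffer or solvent, in a quartz tube. Irradiated in a Rayonet carousel (two 15 W, 3000 Å Hg lamps), with ferrioxalate actinometry. Aliquots taken every 30 s up to 5 min, diluted and run on C18 LC-MS (water/methanol gradient with ammonium formate/formic acid), three injections each. Quantitation used calibration curves; Φ = concentration change / photons absorbed. 1H NMR in D2O confirmed products.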

Data set [2] in a line: Stern-Volmer quenching with sorbate. Type of data set: physicochemical. Conditions: unbuffered 18 MΩ Ultrapure H2O; from KSV with kq assumed kdiff ~ 7.2 × 10^9 s^−1. The gist of the method:
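pHP GABA (0.001–0.01 mol/L) was diluted with potassium sorbate quencher (0–0.1 mol/L) and photolysed under the quantum-yield conditions (Rayonet, 3000 Å, LC-MS quantitation of GABA release). KSV came from Φ0/Φ vs [Q]. Triplet lifetime was obtained from KSV, taking kq as the diffusion rate in water.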

The mark [3] stands for this setting: 300 nm, pH 5.0, ammonium acetate (0.01 mol/L), buffered CH3CN–H2O.
[4] abbreviates: unbuffered CH3CN–H2O (1:1), conversion <2%.
[5] abbreviates: unbuffered 18 MΩ Ultrapure H2O, conversion <2%.

Regarding `N#Cc1cc(C(=O)COC(=O)CCCN)ccc1O.O=C(O)C(F)(F)F` [Compound 13, 4-(2-(3-Cyano-4-hydroxyphenyl)-2-oxoethoxy)-4-oxobutan-1-aminium-2,2,2-trifluoroacetate], in data set [1] (setting [3]), the “Φapp, quantum yield for the appearance of GABA” value (from here on “Φapp, quantum yield … of GABA”) was 0.13; the “Φapp, quantum yield for the appearance of rearranged acid” value (from here on “Φapp … of rearranged acid”) was found to be 0.19; the “Φdis, quantum yield for the disappearance of pHP GABA” value (“Φdis, quantum yield” for short) came to 0.21. Besides, in data set [1] (setting [4]), the “Φapp, quantum yield … of GABA” value is recorded as 0.35; the “Φapp … of rearranged acid” value is 0.39; the “Φdis, quantum yield” value came to 0.42. Further, the “τ^3, triplet lifetime” value in data set [2] is 40.5 10^−9s.

Turning to `NCCCC(=O)OCC(=O)c1ccc(O)c(F)c1.O=C(O)C(F)(F)F` [Compound 16, 4-(2-(3-Fluoro-4-hydroxyphenyl)-2-oxoethoxy)-4-oxobutan-1-aminium-2,2,2-trifluoroacetate], in data set [1] (setting [3]), the “Φapp, quantum yield … of GABA” value worked out at 0.14; the “Φapp … of rearranged acid” value was determined as 0.14; the “Φdis, quantum yield” value amounted to 0.15. For the same molecule, in data set [1] (setting [5]), the “Φapp, quantum yield … of GABA” value came out at 0.15; the “Φapp … of rearranged acid” value is reported as 0.15; the “Φdis, quantum yield” value amounted to 0.16. Moreover, in data set [2], the “τ^3, triplet lifetime” value is 3.23 10^−9s.
